Measured values: ChEMBL document CHEMBL4689842, “EUbOPEN Chemogenomics Library wave 1” (2021)

System: Fibroblast
Experiment: Multiplex assay against human fibroblast
Type: toxicity, cell-based
In short: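 On a CQ1 microscope at 37°C and 5% CO2, live cells were imaged after compound addition. They had been stained at seeding with Hoechst33342, BioTracker Green Microtubule Cytoskeleton Dye, MitoTracker Red and Annexin V Alexa Fluor 680. CellPathfinder machine-learning gating assigned cells to Hoechst high-intensity objects or normal cells, normal cells to healthy, pyknosed or fragmented nuclei, and pyknosed cells to mitotic or apoptotic. Tubulin, mitochondrial-mass and membrane-permeability phenotypes are per cents of healthy-nucleus cells.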

[1] = 12 h, 1 µM, compound concentration 1 uM, replicate 1
[2] = 12 h, 1 µM, compound concentration 1 uM, replicate 2
[3] = 12 h, 10 µM, compound concentration 10 uM, replicate 1
[4] = 12 h, 10 µM, compound concentration 10 uM, replicate 2
[5] = 24 h, 1 µM, compound concentration 1 uM, replicate 1
[6] = 24 h, 1 µM, compound concentration 1 uM, replicate 2
[7] = 24 h, 10 µM, compound concentration 10 uM, replicate 1
[8] = 24 h, 10 µM, compound concentration 10 uM, replicate 2
[9] = 48 h, 1 µM, compound concentration 1 uM, replicate 1
[10] = 48 h, 1 µM, compound concentration 1 uM, replicate 2
[11] = 48 h, 10 µM, compound concentration 10 uM, replicate 1
[12] = 48 h, 10 µM, compound concentration 10 uM, replicate 2

SMILES: C[C@@H](NCCCc1cccc(C(F)(F)F)c1)c1cccc2ccccc12.Cl [CINACALCET HYDROCHLORIDE]
- Population Apoptotic (%) [1]: 59%
- Population Fragmented Nuclei (%) [1]: 22%
- Population Healthy Nuclei (%) [1]: 46%
- Population Hoechst High Intensity Objects (%) [1]: 16%
- Population Membrane Permeable-Phenotype (%) [1]: 12%
- Population Mitochondria Different-Phenotype (%) [1]: 14%
- Population Mitotic Cells (%) [1]: 40%
- Population Normal (%) [1]: 84%
- Population Pyknosed Nuclei (%) [1]: 30%
- Population Tubulin-Different-Phenotype (%) [1]: 57%
- Total Cell Count [1]: 125
- Population Apoptotic (%) [2]: 33%
- Population Fragmented Nuclei (%) [2]: 10%
- Population Healthy Nuclei (%) [2]: 76%
- Population Hoechst High Intensity Objects (%) [2]: 9%
- Population Membrane Permeable-Phenotype (%) [2]: 11%
- Population Mitochondria Different-Phenotype (%) [2]: 22%
- Population Mitotic Cells (%) [2]: 66%
- Population Normal (%) [2]: 90%
- Population Pyknosed Nuclei (%) [2]: 12%
- Population Tubulin-Different-Phenotype (%) [2]: 36%
- Total Cell Count [2]: 52
- Population Apoptotic (%) [3]: 57%
- Population Fragmented Nuclei (%) [3]: 33%
- Population Healthy Nuclei (%) [3]: 35%
- Population Hoechst High Intensity Objects (%) [3]: 11%
- Population Membrane Permeable-Phenotype (%) [3]: 4%
- Population Mitochondria Different-Phenotype (%) [3]: 73%
- Population Mitotic Cells (%) [3]: 42%
- Population Normal (%) [3]: 88%
- Population Pyknosed Nuclei (%) [3]: 30%
- Total Cell Count [3]: 155
- Population Apoptotic (%) [4]: 88%
- Population Fragmented Nuclei (%) [4]: 20%
- Population Healthy Nuclei (%) [4]: 23%
- Population Hoechst High Intensity Objects (%) [4]: 7%
- Population Membrane Permeable-Phenotype (%) [4]: 33%
- Population Mitochondria Different-Phenotype (%) [4]: 93%
- Population Mitotic Cells (%) [4]: 11%
- Population Normal (%) [4]: 92%
- Population Pyknosed Nuclei (%) [4]: 55%
- Population Tubulin-Different-Phenotype (%) [4]: 93%
- Total Cell Count [4]: 68
- Population Apoptotic (%) [5]: 38%
- Population Fragmented Nuclei (%) [5]: 25%
- Population Healthy Nuclei (%) [5]: 50%
- Population Hoechst High Intensity Objects (%) [5]: 15%
- Population Membrane Permeable-Phenotype (%) [5]: 16%
- Population Mitochondria Different-Phenotype (%) [5]: 12%
- Population Mitotic Cells (%) [5]: 61%
- Population Normal (%) [5]: 84%
- Population Pyknosed Nuclei (%) [5]: 24%
- Population Tubulin-Different-Phenotype (%) [5]: 65%
- Total Cell Count [5]: 128
- Population Apoptotic (%) [6]: 36%
- Population Fragmented Nuclei (%) [6]: 8%
- Population Healthy Nuclei (%) [6]: 69%
- Population Hoechst High Intensity Objects (%) [6]: 7%
- Population Membrane Permeable-Phenotype (%) [6]: 5%
- Population Mitochondria Different-Phenotype (%) [6]: 26%
- Population Mitotic Cells (%) [6]: 63%
- Population Normal (%) [6]: 92%
- Population Pyknosed Nuclei (%) [6]: 22%
- Population Tubulin-Different-Phenotype (%) [6]: 17%
- Total Cell Count [6]: 53
- Population Apoptotic (%) [7]: 65%
- Population Fragmented Nuclei (%) [7]: 35%
- Population Healthy Nuclei (%) [7]: 35%
- Population Hoechst High Intensity Objects (%) [7]: 11%
- Population Membrane Permeable-Phenotype (%) [7]: 10%
- Population Mitochondria Different-Phenotype (%) [7]: 71%
- Population Mitotic Cells (%) [7]: 34%
- Population Normal (%) [7]: 88%
- Population Pyknosed Nuclei (%) [7]: 28%
- Population Tubulin-Different-Phenotype (%) [7]: 89%
- Total Cell Count [7]: 208
- Population Apoptotic (%) [8]: 92%
- Population Fragmented Nuclei (%) [8]: 15%
- Population Healthy Nuclei (%) [8]: 32%
- Population Hoechst High Intensity Objects (%) [8]: 24%
- Population Membrane Permeable-Phenotype (%) [8]: 52%
- Population Mitochondria Different-Phenotype (%) [8]: 88%
- Population Mitotic Cells (%) [8]: 7%
- Population Normal (%) [8]: 75%
- Population Pyknosed Nuclei (%) [8]: 51%
- Population Tubulin-Different-Phenotype (%) [8]: 82%
- Total Cell Count [8]: 69
- Population Apoptotic (%) [9]: 46%
- Population Fragmented Nuclei (%) [9]: 33%
- Population Healthy Nuclei (%) [9]: 52%
- Population Hoechst High Intensity Objects (%) [9]: 19%
- Population Membrane Permeable-Phenotype (%) [9]: 16%
- Population Mitochondria Different-Phenotype (%) [9]: 5%
- Population Mitotic Cells (%) [9]: 53%
- Population Normal (%) [9]: 80%
- Population Pyknosed Nuclei (%) [9]: 14%
- Population Tubulin-Different-Phenotype (%) [9]: 40%
- Total Cell Count [9]: 130
- Population Apoptotic (%) [10]: 66%
- Population Fragmented Nuclei (%) [10]: 50%
- Population Healthy Nuclei (%) [10]: 47%
- Population Hoechst High Intensity Objects (%) [10]: 10%
- Population Membrane Permeable-Phenotype (%) [10]: 15%
- Population Mitochondria Different-Phenotype (%) [10]: 4%
- Population Mitotic Cells (%) [10]: 33%
- Population Normal (%) [10]: 89%
- Population Pyknosed Nuclei (%) [10]: 1%
- Population Tubulin-Different-Phenotype (%) [10]: 58%
- Total Cell Count [10]: 169
- Population Apoptotic (%) [11]: 90%
- Population Fragmented Nuclei (%) [11]: 42%
- Population Healthy Nuclei (%) [11]: 36%
- Population Hoechst High Intensity Objects (%) [11]: 13%
- Population Membrane Permeable-Phenotype (%) [11]: 5%
- Population Mitochondria Different-Phenotype (%) [11]: 68%
- Population Mitotic Cells (%) [11]: 10%
- Population Normal (%) [11]: 86%
- Population Pyknosed Nuclei (%) [11]: 20%
- Population Tubulin-Different-Phenotype (%) [11]: 80%
- Total Cell Count [11]: 226
- Population Apoptotic (%) [12]: 92%
- Population Fragmented Nuclei (%) [12]: 35%
- Population Healthy Nuclei (%) [12]: 8%
- Population Hoechst High Intensity Objects (%) [12]: 23%
- Population Membrane Permeable-Phenotype (%) [12]: 25%
- Population Mitochondria Different-Phenotype (%) [12]: 25%
- Population Mitotic Cells (%) [12]: 7%
- Population Normal (%) [12]: 76%
- Population Pyknosed Nuclei (%) [12]: 55%
- Population Tubulin-Different-Phenotype (%) [12]: 50%
- Total Cell Count [12]: 121
